# Test results reported in ChEMBL document CHEMBL1124774, “Synthesis and biological activity of some derivatives of rifamycin P” (1990).
# Columns and labels:
# [1] = system: Mycobacteroides chelonae; assay: In vitro activity of compound against rapidly growing Mycobacterium chelonae 1443
# [2] = system: Mycobacterium kansasii; assay: In vitro activity compound against slowly growing Mycobacterium kansasii 1298; assay type: functional
# Procedure, shortened: (§1)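 Medium was Middlebrook 7H10 agar with 2% glycerol and 10% OADC. Organisms from Loevenstein-Jensen slants were grown in 7H9 broth with 0.5% Tween and 10% OADC, adjusted to McFarland no. 1, and spotted with a multipoint inoculator. Sealed plates were incubated at 22, 30 or 37 °C for 4-20 days depending on strain.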
# [3] = system: Streptococcus pyogenes; assay: In vitro antibacterial activity of compound against Streptococcus pyogenes C 203 SKF 13400; assay type: functional
# Procedure, shortened: (§2)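 Streptococcal MICs were run by twofold microdilution in Todd-Hewitt broth over 128-0.0001 µg/mL. Inoculum was 10^4 cfu/mL, with incubation at 37 °C for 18-24 h.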
# [4] = system: Mycolicibacterium fortuitum; assay: In vitro activity of compound against rapidly growing Mycobacterium fortuitum 1285; assay type: functional
# Procedure, shortened: as §1
# [5] = system: Staphylococcus epidermidis; assay: In vitro antibacterial activity of compound against Staphylococcus epidermidis ATCC 12228; assay type: functional
# Procedure, shortened: (§3)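 Twofold microdilution MIC in Iso-Sensitest broth over 128-0.0001 µg/mL. Inoculum was 10^4 cfu/mL, with incubation at 37 °C for 18-24 h.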
# [6] = system: Klebsiella pneumoniae; assay: In vitro antibacterial activity of compound against Klebsiella pneumoniae ISM; assay type: functional
# [7] = system: Staphylococcus aureus; assay: Activity in the murine model (OS route) of Staphylococcus aureus tour septicemia; assay type: functional
# Procedure, shortened: (§4)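 Male and female CD1 mice (18-22 g) were infected ip with S. aureus Tour. The challenge was set so untreated mice died within 48 h. Groups were five mice, dosed once daily for 3 days starting immediately after infection. ED50 was calculated on day 10 from the percentage surviving at each dose.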
# [8] = system: Mycobacterium tuberculosis; assay: In vitro antibacterial activity of compound against Mycobacterium tuberculosis H37Rv ATCC 9660; assay type: functional
# [9] = system: Mycobacterium marinum; assay: In vitro activity of compound against slowly growing Mycobacterium marinum 1392 h; assay type: functional
# Procedure, shortened: as §1
# [10] = system: Mycobacterium kansasii; assay: In vitro activity compound against slowly growing Mycobacterium kansasii 1291; assay type: functional
# Procedure, shortened: as §1
# [11] = system: Streptococcus pyogenes; assay: Inhibitory concentration of compound against Streptococcus pyogenus septicemia in the mouse, administarted in subcutaneous route; assay type: functional; conditions: sc
# Procedure, shortened: (§5)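 Male and female CD1 mice (18-22 g) were infected ip with S. pyogenes C203, with the challenge set so untreated mice died within 48 h. Groups of five received a single treatment immediately after infection. ED50 was calculated from the percentage surviving at each dose on day 10.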
# [12] = system: Mycolicibacterium fortuitum; assay: In vitro activity of compound against rapidly growing Mycobacterium fortuitum 645; assay type: functional
# Procedure, shortened: as §1
# [13] = system: Haemophilus influenzae; assay: In vitro antibacterial activity of compound against Haemophilus influenzae ATCC 19418; assay type: functional
# [14] = system: Mycolicibacterium flavescens; assay: In vitro activity of compound against rapidly growing Mycobacterium flavescens 1284; assay type: functional
# Procedure, shortened: as §1
# [15] = system: Mycobacterium marinum; assay: In vitro activity of compound against slowly growing Mycobacterium marinum 1391; assay type: functional
# Procedure, shortened: as §1
# [16] = system: Mycobacterium xenopi; assay: In vitro activity of compound against slowly growing Mycobacterium xenopi 556; assay type: functional
# Procedure, shortened: as §1
# [17] = system: Mycobacterium scrofulaceum; assay: In vitro activity of compound against slowly growing Mycobacterium scrofulaceum 1297; assay type: functional
# Procedure, shortened: as §1
# [18] = system: Mycobacterium marinum; assay: In vitro activity of compound against slowly growing Mycobacterium marinum 1393; assay type: functional
# Procedure, shortened: as §1
# [19] = system: Streptococcus pyogenes; assay: Minimum inhibitory concentration of compound against Streptococcus pyogenus septicemia in the mouse; assay type: functional
# [20] = system: Mycolicibacterium fortuitum; assay: In vitro activity compound against rapidly growing Mycobacterium fortuitum 1302; assay type: functional
# Procedure, shortened: as §1
# [21] = system: Mycolicibacterium phlei; assay: In vitro activity of compound against rapidly growing Mycobacterium phlei 1289; assay type: functional
# Procedure, shortened: as §1
# [22] = system: Mycobacterium xenopi; assay: In vitro activity of compound against slowl growingy Mycobacterium xenopi 555; assay type: functional
# Procedure, shortened: as §1
# [23] = system: Mycobacterium kansasii; assay: In vitro activity of compound against slowly growing Mycobacterium kansasii 1299; assay type: functional
# Procedure, shortened: as §1
# [24] = system: Mycolicibacterium phlei; assay: In vitro activity of compound against rapidly growing Mycobacterium phlei 141; assay type: functional
# Procedure, shortened: as §1
# [25] = system: Escherichia coli; assay: In vitro antibacterial activity of compound against Escherichia coli SKF 12140; assay type: functional
# [26] = system: Mycolicibacterium fortuitum; assay: In vitro activity of compound against rapidly growing Mycobacterium fortuitum 726; assay type: functional
# Procedure, shortened: as §1
# [27] = system: Mycobacterium marinum; assay: In vitro activity of compound against slowly growing Mycobacterium marinum 1394; assay type: functional
# Procedure, shortened: as §1
# [28] = system: Mycobacterium avium; assay: 50% inhibition of the 20 Mycobacterium (MAC) avium complex clinical isolates; assay type: functional
# Procedure, shortened: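 Agar-dilution MICs, 2-fold dilutions over 128-0.0001 μg/mL, on Middlebrook 7H10 agar with 2% glycerol and 10% OADC. Organisms from Loevenstein-Jensen slants were grown in 7H9 broth with 0.5% Tween and 10% OADC, adjusted to McFarland no. 1, and spotted with a multipoint inoculator. Plates were sealed and incubated at 22, 30 or 37 °C for 4-20 days depending on strain.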
# [29] = system: Mycolicibacterium phlei; assay: In vitro activity of compound against rapidly growing Mycobacterium phlei 1283; assay type: functional
# Procedure, shortened: as §1
# [30] = system: Mycobacterium scrofulaceum; assay: In vitro activity of compound against slowly growing Mycobacterium scrofulaceum 1293; assay type: functional
# Procedure, shortened: as §1
# [31] = system: Enterococcus faecalis; assay: In vitro antibacterial activity of compound against Streptococcus faecalis ATCC 7080.; assay type: functional
# Procedure, shortened: as §3
# [32] = system: Mycolicibacterium fortuitum; assay: In vitro activity of compound against rapidly growing Mycobacterium fortuitum 646; assay type: functional
# Procedure, shortened: as §1
# [33] = system: Mycobacterium gordonae; assay: In vitro activity of compound against slowly growing Mycobacterium gordonae 1441; assay type: functional
# Procedure, shortened: as §1
# [34] = system: Staphylococcus aureus; assay: In vitro antibacterial activity of compound against Staphylococcus aureus Tour L 165; assay type: functional
# Procedure, shortened: as §3
# [35] = system: Mycobacterium scrofulaceum; assay: In vitro activity of compound against slowly growing Mycobacterium scrofulaceum 1301; assay type: functional
# Procedure, shortened: as §1
# [36] = system: Mycolicibacterium fortuitum; assay: In vitro activity of compound against rapidly growing Mycobacterium fortuitum 1287; assay type: functional
# Procedure, shortened: as §1
# [37] = system: Streptococcus pyogenes; assay: Inhibitory concentration of compound against Streptococcus pyogenus septicemia in the mouse, administarted in OS route; assay type: functional
# Procedure, shortened: as §5
# [38] = system: Mycobacterium marinum; assay: In vitro activity of compound against slowly growing Mycobacterium marinum 1447; assay type: functional
# Procedure, shortened: as §1
# [39] = system: Neisseria gonorrhoeae; assay: In vitro antibacterial activity of compound against Neisseria gonorrhoeae ISM 68/126; assay type: functional
# [40] = system: Mycobacterium marinum; assay: In vitro activity of compound against slowly growing Mycobacterium marinum 1388; assay type: functional
# Procedure, shortened: as §1
# [41] = system: Staphylococcus aureus; assay: Activity in the murine model (subcutaneous route) of Staphylococcus aureus tour septicemia; assay type: functional; conditions: sc
# Procedure, shortened: as §4
# [42] = system: Mycobacterium gordonae; assay: In vitro activity of compound against slowly growing Mycobacterium gordonae 1294; assay type: functional
# Procedure, shortened: as §1
# [43] = system: Proteus vulgaris; assay: In vitro antibacterial activity of compound against Proteus vulgaris X19H ATCC 881; assay type: functional
# [44] = system: Mycolicibacterium fortuitum; assay: In vitro activity of compound against rapidly growing Mycobacterium fortuitum 114; assay type: functional
# Procedure, shortened: as §1
# [45] = system: Mycobacterium marinum; assay: In vitro activity of compound against slowly growing Mycobacterium marinum 1390; assay type: functional
# Procedure, shortened: as §1
# [46] = system: Streptococcus pneumoniae; assay: In vitro antibacterial activity of compound against Streptococcus pneumoniae UC 41; assay type: functional
# Procedure, shortened: as §2
# [47] = system: Mycolicibacterium flavescens; assay: In vitro activity of compound against rapidly growing Mycobacterium flavescens 1286; assay type: functional
# Procedure, shortened: as §1
# [48] = system: Mycobacterium xenopi; assay: In vitro activity of compound against slowly growing Mycobacterium xenopi 554; assay type: functional
# Procedure, shortened: as §1
# [49] = system: Mycobacterium scrofulaceum; assay: In vitro activity of compound against slowly growing Mycobacterium scrofulaceum 1292; assay type: functional
# Procedure, shortened: as §1
# [50] = system: Pseudomonas aeruginosa; assay: In vitro antibacterial activity of compound against Pseudomonas aeruginosa ATCC 10145; assay type: functional
# Procedure, shortened: as §3
# [51] = system: Mycobacterium xenopi; assay: In vitro activity compound against slowly growing Mycobacterium xenopi 1446; assay type: functional
# Procedure, shortened: as §1
smiles,measurement,setting,value
CO[C@H]1/C=C/O[C@@]2(C)Oc3c(C)c(O)c4c(O)c(c(/C=N/N5CCN(C)CC5)c(O)c4c3C2=O)NC(=O)/C(C)=C\C=C\[C@H](C)[C@H](O)[C@@H](C)[C@@H](O)[C@@H](C)[C@H](OC(C)=O)[C@@H]1C [RIFAMPIN],MIC,[1],> 128 µg/mL
same,MIC,[2],0.125 µg/mL
same,MIC,[3],0.063 µg/mL
same,MIC,[4],4 µg/mL
same,MIC,[5],0.008 µg/mL
same,MIC,[6],16 µg/mL
same,ED50,[7],0.28 mg/kg
same,MIC,[8],0.25 µg/mL
same,MIC,[9],0.5 µg/mL
same,MIC,[10],16 µg/mL
same,ED50,[11],0.35 mg/kg
same,MIC,[12],4 µg/mL
same,MIC,[13],0.125 µg/mL
same,MIC,[14],128 µg/mL
same,MIC,[15],0.5 µg/mL
same,MIC,[16],1 µg/mL
same,MIC,[17],0.125 µg/mL
same,MIC,[18],0.5 µg/mL
same,MIC,[19],0.063 µg/mL
same,MIC,[20],1 µg/mL
same,MIC,[21],8 µg/mL
same,MIC,[22],1 µg/mL
same,MIC,[23],8 µg/mL
same,MIC,[24],0.032 µg/mL
same,MIC,[25],8 µg/mL
same,MIC,[26],32 µg/mL
same,MIC,[27],0.5 µg/mL
same,MIC50,[28],16 µg/mL
same,MIC,[29],0.25 µg/mL
same,MIC,[30],0.063 µg/mL
same,MIC,[31],1 µg/mL
same,MIC,[32],128 µg/mL
same,MIC,[33],4 µg/mL
same,MIC,[34],0.016 µg/mL
same,MIC,[35],8 µg/mL
same,MIC,[36],2 µg/mL
same,ED50,[37],0.47 mg/kg
same,MIC,[38],1 µg/mL
same,MIC,[39],0.125 µg/mL
same,MIC,[40],1 µg/mL
same,ED50,[41],0.09 mg/kg
same,MIC,[42],0.5 µg/mL
same,MIC,[43],8 µg/mL
same,MIC,[44],128 µg/mL
same,MIC,[45],2 µg/mL
same,MIC,[46],0.063 µg/mL
same,MIC,[47],0.25 µg/mL
same,MIC,[48],1 µg/mL
same,MIC,[49],0.063 µg/mL
same,MIC,[50],8 µg/mL
same,MIC,[51],1 µg/mL
